# Assay outcomes: PubChem BioAssay, Broad Institute
# STK33 kinase inh = blocks human STK33 kinase activity; purified STK33, MBP phosphorylation, ADP-Glo luminescence; inhibition, % at 10 µM; actives 0.073% (n = 320,000);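 active = inhibition at or above 25%, using the most active replicate where run in duplicate; inactive = inhibition below 25%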
# GSK3B inh = inhibitors of human GSK3beta kinase. actives 0.038% (n = 300,000). GST-GSK3beta kinase, ADP-Glo luminescence, 60 min; stronger effect = lower value. activity score (negative = inhibition), % at 10 µM. AID 2097. P49841;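 active = more than half of replicate wells score below -50%, meaning over 50% inhibition versus plate controls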;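 also: 0% = median DMSO wells and -100% = median GW8510 positive control wells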
# Target sequence (P49841 whole entry, looked up): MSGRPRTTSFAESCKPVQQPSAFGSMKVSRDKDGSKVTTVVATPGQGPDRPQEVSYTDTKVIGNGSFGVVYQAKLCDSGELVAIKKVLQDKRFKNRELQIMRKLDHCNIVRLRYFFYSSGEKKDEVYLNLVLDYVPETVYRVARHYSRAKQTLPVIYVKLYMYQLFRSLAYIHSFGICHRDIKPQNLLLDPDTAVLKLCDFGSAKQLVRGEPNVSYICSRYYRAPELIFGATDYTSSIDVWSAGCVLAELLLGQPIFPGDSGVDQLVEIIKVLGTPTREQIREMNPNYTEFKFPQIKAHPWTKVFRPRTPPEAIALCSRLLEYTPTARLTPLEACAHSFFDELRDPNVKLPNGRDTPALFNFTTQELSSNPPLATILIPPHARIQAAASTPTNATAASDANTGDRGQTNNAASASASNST
#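 Assay system: GST-fused GSK3beta enzyme, cell-free / Medium: Tris pH 7.5 buffer with MgCl2, DTT, BSA, heparin / Also added: peptide substrate plus 25 µM ATP (final) / Compound: 10 µM single point / Timing: kinase reaction with compound 60 min at room temperature / Detection: ADP-Glo luminescence / Benchmarks: DMSO neutral wells and GW8510 at 20 µM as positive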
# GSK3A inh = human GSK-3 alpha kinase inhibition; P49840; ADP-Glo luminescence, 60 min; inhibition, % at 10 µM; actives 0.1% (n = 320,000); AID 2650;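 active = more than half of replicates show inhibition above 20%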;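 also: GST-tagged GSK-3 alpha with peptide substrate and 25 µM ATP; 0% = DMSO neutral wells and 100% = GW8510 positive control wells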
# DYRK1A inh = Dyrk1A (rat) kinase inhibition; AID 504441; actives 0.43% (n = 310,000); inhibition, % at 12.5 µM; Q63470; ADP-Glo luminescence, NFATc1 peptide; in the data active = inhibition above about 50%;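 also: plate controls were vehicle with enzyme for no effect and no enzyme for full effect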
# ADP-Glo artifact = ADP-Glo luciferase interference, Dyrk1A counter-screen; ADP-Glo luciferase artifact assay, no Dyrk1A, luminescence; shares compounds with DYRK1A inh; 1,300 tested, under 10 active; AC50, µM (doses to about 12 µM), for inactives: top-dose activity change, negative = inhibition;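 active = fitted half-maximal dose AC50 no more than ten times the top valid tested dose, with luminescence dropping as dose rises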
# * marks the source's active call; other numbers are inactive results; nt = no result shown. The full list was thinned out, with hits kept by preference.
SMILES,STK33 kinase inh,GSK3B inh,GSK3A inh,DYRK1A inh,ADP-Glo artifact
OCC[C@@H]1C[C@H](O)[C@@H](O)[C@@]2(CCc3ccccc3CO2)O1,5,-4,9,52*,7%
CC(=O)c1nc2ccccc2n1S(=O)(=O)c1ccc(Cl)cc1,0,1,-4,83*,7%
COc1cccc(C(=O)c2sc(NC(C)C)nc2N)c1,2,-93*,94*,53*,7%
CS(=O)(=O)c1ccc(Cl)c(NC(=O)COC(=O)COc2ccc3c(c2)CCC3)c1,0,-1,-3,nt,nt
O=C(CSc1nnnn1-c1ccc(O)cc1)Nc1ccc(N2CCOCC2)c(Cl)c1,0,-6,2,51*,8%
COc1cc(-c2cc(=O)c3c(O)c(OC)c(OC)c(O)c3o2)ccc1O,46*,-26,42,80*,7%
CC(=NCc1cccnc1)C1=C(O)c2ccccc2C1=O,5,-7,10,51*,9%
Cc1ccc(Sc2ccc(/C=N/O)cc2[N+](=O)[O-])cc1,-2,-1,0,4,nt
CSc1nc(N)nc2c1ncn2CC(=O)N1CCN(Cc2c(C)cc(C)cc2C)CC1,1,nt,-2,3,nt
Fc1ccc(NC(=S)Nc2cccc3cnccc23)cc1,7,-2,12,59*,9%
COc1cccc(Nc2nc(-c3ccc(O)cc3)cs2)c1,3,-8,nt,54*,10%
CCC1CCCCN1C(=O)CSc1nnc(N)s1 (stereo not drawn),-1,nt,-1,-6,nt
CCCCn1c(N)c(N(CCOC)C(=O)CN(C)S(=O)(=O)c2ccc(C)cc2)c(=O)[nH]c1=O,0,0,0,15,nt
COc1cccc(N(CC(=O)NC2CCCCC2)C(=O)Cn2nnc(-c3ccc(C)o3)n2)c1,nt,1,nt,-2,nt
Nc1nonc1-n1nnc(C(=O)N/N=C/c2cccc(O)c2)c1CN1CCCC1,1,-25,nt,18,nt
CN1CCN(c2cc3c(c4c2[nH]c2ccccc24)C(=O)CC(C)(C)C3)CC1,4,-9,8,56*,10%
O=C(Nc1ccc2cn[nH]c2c1)c1c(Cl)cccc1Cl,8,-1,9,51*,10%
O=C1c2ccccc2S(=O)(=O)N1Cc1nnc(-c2ccccc2Br)o1,nt,0,nt,59*,9%
N#Cc1ccccc1S(=O)(=O)N1CCN(C(=O)c2cc3c(s2)CCC3)CC1,nt,nt,nt,1,nt
N#C/C(=C\c1ccc(O)c(O)c1)C(=O)N1CCCC1,-1,-2,2,7,nt
NC(=S)N/N=C/c1cn(CCC(=O)O)nc1-c1cccc(Br)c1,1,-3,1,-1,nt
CSc1nc(-c2cccs2)c(C#N)c(=O)[nH]1,1,3,1,48,nt
CCc1cc2c(cc3c(=O)n(CC(=O)NCCCN4CCCCCC4)nc(CC)n32)s1,1,3,-2,-7,nt
O=C(/C=C/c1ccccc1)Nc1cccnc1Oc1ccccc1F,1,-1,-1,51*,0%
O=C(O)c1cccc2c1/C(=N/O)c1ccccc1-2,4,1,2,81*,9%
SMILES,STK33 kinase inh,GSK3B inh,GSK3A inh,DYRK1A inh,ADP-Glo artifact
COc1ccccc1NC(=S)N/N=C/c1ccc(O)cc1,5,-1,8,51*,11%
COc1ccccc1NC(=S)N/N=C/c1cccc(C)c1,-1,7,-3,-1,nt
Cc1cc(C(=O)CSc2nn(-c3ccccc3)c(=S)s2)c(C)n1Cc1ccco1,-1,-1,4,57*,5%
CCn1c2ccccc2c2cc(/C=N/O)ccc21,-1,-23,-1,80*,8%
Cc1ccc(/C=N/NC(=O)c2nnn(-c3nonc3N)c2CSc2ccc(Cl)cc2)o1,1,-3,-8,nt,nt
COc1cccc(NC(=O)C2(S(=O)(=O)c3ccc(Cl)cc3)CC2)c1,3,-2,-3,16,nt
COC(=O)[C@]1(CC(C)C)N[C@H](c2ccc(-c3cccc(Cl)c3)cc2)[C@@H]2C(=O)N(C)C(=O)[C@@H]21,1,-1,-2,56*,9%
O=C(c1cccc2c1-c1ccccc1/C2=N/O)N1CCCCC1,7,-3,4,60*,10%
Cc1c(NC(=O)Nc2cccc(C(F)(F)F)c2)c(=O)n(-c2ccccc2)n1C,2,3,2,-5,nt
O=C(O)c1ccc(-c2ccc(/C=N/Nc3ccc([N+](=O)[O-])cc3)o2)cc1,1,0,1,7,nt
CCOc1ccc(N=C(/C(C(=O)C(=O)N2CCOCC2)=C(/O)c2ccccc2)c2ccccc2)cc1,0,2,3,-5,nt
COc1ccc(-n2nc(C)cc2Nc2ccccc2C(=O)O)cc1,0,0,-2,66*,8%
CN1/C(=N\O)c2cccc3cccc1c23,12,-2,nt,66*,10%
CC(/C=C/c1ccc(O)cc1)=N/O,9,-5,14,89*,9%
COC(=O)COc1ccc2oc(=O)cc(-c3cc4cccc(OC)c4o3)c2c1,-1,2,0,3,nt
Cc1ccccc1Nc1cc(C)c2c(O)cccc2n1,2,0,7,60*,10%
